Active and inactive are the calls of the source. The calls are words filed in the database; no cut-off is given here.
How the values were obtained:
MDA-MB-231 [1] = assay: Effect on total ULK1 protein level in human MDA-MB-231 cells at 2.5 uM incubated for 24 hrs by Western blot relative to untreated control; assay type: ADME, cell-based; details: mda-mb-231, 24 h
Method in brief: (§1)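 MDA-MB-231 cells were exposed for 24 h. Adherent and floating cells were pooled and lysed for 1 h at 4 °C in 50 mM Hepes pH 7.4 with 1% Triton X-100, orthovanadate, NaF, EDTA, PMSF, aprotinin and leupeptin. After 12,000 rpm clearing, equal protein was run on 10-15% SDS-PAGE and blotted to PVDF. Detection used HRP-ECL, with β-actin as loading control and densitometric quantification.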

[2] = target: T1, Platelet-derived growth factor receptor beta (Homo sapiens, UniProt P09619); assay: Inhibition of PDGFRbeta (unknown origin) using ATP and enzyme substrate by kinase-glo Plus luminescence kinase assay
T1 sequence (P09619 whole entry): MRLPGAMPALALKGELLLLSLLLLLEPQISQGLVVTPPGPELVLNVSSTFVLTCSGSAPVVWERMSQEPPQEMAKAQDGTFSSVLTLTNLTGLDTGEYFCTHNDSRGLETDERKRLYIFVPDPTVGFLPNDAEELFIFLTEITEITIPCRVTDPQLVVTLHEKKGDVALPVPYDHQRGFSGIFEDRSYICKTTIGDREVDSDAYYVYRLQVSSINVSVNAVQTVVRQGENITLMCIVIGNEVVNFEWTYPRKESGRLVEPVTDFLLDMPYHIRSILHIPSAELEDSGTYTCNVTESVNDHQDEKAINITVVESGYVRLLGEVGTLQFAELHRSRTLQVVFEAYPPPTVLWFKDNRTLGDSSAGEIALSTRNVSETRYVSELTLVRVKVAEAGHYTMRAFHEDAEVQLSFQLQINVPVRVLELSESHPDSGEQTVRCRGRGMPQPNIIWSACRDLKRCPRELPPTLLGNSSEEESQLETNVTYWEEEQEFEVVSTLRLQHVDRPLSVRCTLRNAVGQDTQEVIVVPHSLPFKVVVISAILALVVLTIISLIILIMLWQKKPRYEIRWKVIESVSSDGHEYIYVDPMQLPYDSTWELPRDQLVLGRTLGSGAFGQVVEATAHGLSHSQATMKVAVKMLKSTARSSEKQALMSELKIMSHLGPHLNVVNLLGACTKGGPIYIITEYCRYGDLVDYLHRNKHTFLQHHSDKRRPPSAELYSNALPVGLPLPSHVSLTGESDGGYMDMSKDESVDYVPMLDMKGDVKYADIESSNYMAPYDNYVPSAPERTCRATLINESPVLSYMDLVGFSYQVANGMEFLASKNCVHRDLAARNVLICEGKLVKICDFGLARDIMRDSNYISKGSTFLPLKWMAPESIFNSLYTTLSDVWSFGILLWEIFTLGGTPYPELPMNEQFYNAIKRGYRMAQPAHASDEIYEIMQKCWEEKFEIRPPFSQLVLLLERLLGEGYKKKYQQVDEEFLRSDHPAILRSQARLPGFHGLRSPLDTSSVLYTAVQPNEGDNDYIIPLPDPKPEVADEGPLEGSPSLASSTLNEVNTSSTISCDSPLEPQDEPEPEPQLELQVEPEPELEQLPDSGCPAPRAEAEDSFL

MDA-MB-231 [3] = assay: Activation of ERK in human MDA-MB-231 cells assessed as ERK Thr202/Tyr204 phosphorylation level at 2.5 to 10 uM incubated for 24 hrs by immunocytochemistry; assay type: cell-based
Method in brief: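 MDA-MB-231 cells (ATCC; DMEM, 10% FBS, 5% CO2) were treated, blocked in PBS with 1.5% goat serum, then given p-ERK antibody (1:200 in PBS with 1% BSA) overnight at 4 °C. TRITC-labelled secondary antibody followed for 1 h at room temperature. Nuclear fluorescence was read by microscopy.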

[4] = target: T1, Platelet-derived growth factor receptor beta; assay: Inhibition of PDGFRbeta in human MDA-MB-231 cells assessed as mTOR Ser2448 phosphorylation level at 10 uM incubated for 24 hrs by Western blot relative to untreated control; assay type: cell-based
Method in brief: (§2)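 Cells were treated 24 h at several concentrations. Pooled adherent and floating cells were lysed in Hepes 50 mM pH 7.4 / 1% Triton X-100 buffer with vanadate, NaF, EDTA, PMSF, aprotinin and leupeptin. Equal protein was run on 10-15% SDS-PAGE and blotted to PVDF. PDGFR-β-AKT-ULK1 pathway phospho-proteins were probed and detected by ECL, with β-actin as loading control.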

MDA-MB-231 [5] = assay: Induction of apoptosis in human MDA-MB-231 cells assessed as change in cleaved PARP protein level at 10 uM incubated for 24 hrs by Western blot method relative to untreated control; assay type: functional; method in brief: as §1
MDA-MB-231 [6] = assay: Effect on total mTOR protein level in human MDA-MB-231 cells at 5 uM incubated for 24 hrs by Western blot relative to untreated control; assay type: ADME, cell-based; details: mda-mb-231, 24 h; method in brief: as §1
[7] = target: T2, Mitogen-activated protein kinase; ERK1/ERK2 (Homo sapiens) (UniProt P27361+P28482); assay: Inhibition of ERK1/2 in human MDA-MB-231 cells assessed as ERK1/2 Thr202/Tyr204 phosphorylation level at 10 uM incubated for 24 hrs in presence of PDGFRbeta siRNA by Western blot relative to untreated control; assay type: cell-based
T2 sequence (P27361 whole entry, looked up): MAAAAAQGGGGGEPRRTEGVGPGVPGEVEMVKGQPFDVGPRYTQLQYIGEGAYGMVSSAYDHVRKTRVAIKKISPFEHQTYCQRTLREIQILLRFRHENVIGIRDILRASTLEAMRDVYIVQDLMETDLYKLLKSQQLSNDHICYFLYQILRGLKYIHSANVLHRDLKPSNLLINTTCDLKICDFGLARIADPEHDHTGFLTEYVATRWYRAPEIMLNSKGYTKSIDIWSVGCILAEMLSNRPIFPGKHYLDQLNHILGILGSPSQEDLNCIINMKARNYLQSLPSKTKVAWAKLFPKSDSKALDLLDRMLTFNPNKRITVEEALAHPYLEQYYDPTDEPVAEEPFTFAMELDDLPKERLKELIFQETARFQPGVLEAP
T2 sequence (P28482 whole entry, looked up): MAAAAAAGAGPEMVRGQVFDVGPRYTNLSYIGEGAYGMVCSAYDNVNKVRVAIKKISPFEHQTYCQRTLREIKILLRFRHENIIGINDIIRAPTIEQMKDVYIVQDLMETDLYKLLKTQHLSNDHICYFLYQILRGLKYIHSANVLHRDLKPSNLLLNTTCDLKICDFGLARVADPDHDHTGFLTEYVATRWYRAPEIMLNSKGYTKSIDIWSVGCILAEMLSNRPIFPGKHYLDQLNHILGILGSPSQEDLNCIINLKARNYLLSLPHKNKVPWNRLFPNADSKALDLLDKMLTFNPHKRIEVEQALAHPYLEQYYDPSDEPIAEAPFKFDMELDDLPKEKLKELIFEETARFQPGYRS

[8] = target: T2, Mitogen-activated protein kinase; ERK1/ERK2 (Homo sapiens); assay: Inhibition of ERK1/2 in human MDA-MB-231 cells assessed as ERK1/2 Thr202/Tyr204 phosphorylation level at 5 uM incubated for 24 hrs in presence of PDGFRbeta siRNA by Western blot relative to untreated control; assay type: cell-based
MDA-MB-231 [9] = assay: Induction of autophagy in human MDA-MB-231 cells assessed as change in Beclin-1 protein level at 5 uM incubated for 24 hrs by Western blot method relative to untreated control; assay type: functional
Method in brief: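 MDA-MB-231 cells (ATCC; DMEM, 10% FBS, 5% CO2) were treated 24 h over a concentration series. Adherent and floating cells were pooled and lysed 1 h at 4 °C (50 mM Hepes pH 7.4, 1% Triton X-100, phosphatase/protease inhibitors). Equal protein was run on 10-15% SDS-PAGE, transferred to PVDF, probed for Beclin-1, p62 and LC3 with HRP/ECL detection, and normalised to β-actin.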

[10] = target: T1, Platelet-derived growth factor receptor beta; assay: Inhibition of PDGFRbeta in human MDA-MB-231 cells assessed as mTOR Ser2448 phosphorylation level at 2.5 uM incubated for 24 hrs in absence of PDGFRbeta siRNA by Western blot relative to untreated control; assay type: cell-based
Method in brief: (§3)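 Cells were transfected with control or PDGFR-β siRNA, then treated with 2.5 μM compound for 24 h. PDGFR-β-AKT-ULK1 pathway phospho-proteins were assessed by western blot: lysis in Hepes pH 7.4 / Triton buffer, 10-15% SDS-PAGE, PVDF, ECL detection, β-actin as loading control.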

[11] = target: T1, Platelet-derived growth factor receptor beta; assay: Inhibition of PDGFRbeta in human MDA-MB-231 cells assessed as mTOR Ser2448 phosphorylation level at 2.5 uM incubated for 24 hrs in presence of control siRNA by Western blot relative to untreated control; assay type: cell-based; method in brief: as §3
[12] = target: T2, Mitogen-activated protein kinase; ERK1/ERK2 (Homo sapiens); assay: Inhibition of ERK1/2 in human MDA-MB-231 cells assessed as ERK1/2 Thr202/Tyr204 phosphorylation level at 2.5 uM incubated for 24 hrs in presence of PDGFRbeta siRNA by Western blot relative to untreated control; assay type: cell-based
[13] = target: T1, Platelet-derived growth factor receptor beta; assay: Inhibition of PDGFRbeta in human MDA-MB-231 cells assessed as Akt Ser473 phosphorylation level at 5 uM incubated for 24 hrs by Western blot relative to untreated control; assay type: cell-based; method in brief: as §2
MDA-MB-231 [14] = assay: Induction of autophagy in human MDA-MB-231 cells assessed as change in Beclin-1 protein level at 2.5 uM incubated for 24 hrs in presence of PDGFRbeta siRNA by Western blot method relative to untreated control; assay type: functional; method in brief: as §1
MDA-MB-231 [15] = assay: Effect on total ULK1 protein level in human MDA-MB-231 cells at 5 uM incubated for 24 hrs by Western blot relative to untreated control; assay type: ADME, cell-based; details: mda-mb-231, 24 h; method in brief: as §1
[16] = target: T1, Platelet-derived growth factor receptor beta; assay: Inhibition of PDGFRbeta in human MDA-MB-231 cells assessed as Akt Ser473 phosphorylation level at 10 uM incubated for 24 hrs by Western blot relative to untreated control; assay type: cell-based; method in brief: as §2
[17] = target: T1, Platelet-derived growth factor receptor beta; assay: Inhibition of PDGFRbeta in human MDA-MB-231 cells assessed as ULK Ser555 phosphorylation level at 5 uM incubated for 24 hrs by Western blot relative to untreated control; assay type: cell-based; method in brief: as §2
[18] = target: Dual specificity mitogen-activated protein kinase kinase; MEK1/2 (Homo sapiens) (UniProt P36507+Q02750); assay: Inhibition of MEK1/2 in human MDA-MB-231 cells assessed as MEK1/2 Ser217/221 phosphorylation level at 2.5 uM incubated for 24 hrs in presence of PDGFRbeta siRNA by Western blot relative to untreated control; assay type: cell-based
Sequence of Dual specificity mitogen-activated protein kinase kinase; MEK1/2 (Homo sapiens) (P36507 whole entry, looked up): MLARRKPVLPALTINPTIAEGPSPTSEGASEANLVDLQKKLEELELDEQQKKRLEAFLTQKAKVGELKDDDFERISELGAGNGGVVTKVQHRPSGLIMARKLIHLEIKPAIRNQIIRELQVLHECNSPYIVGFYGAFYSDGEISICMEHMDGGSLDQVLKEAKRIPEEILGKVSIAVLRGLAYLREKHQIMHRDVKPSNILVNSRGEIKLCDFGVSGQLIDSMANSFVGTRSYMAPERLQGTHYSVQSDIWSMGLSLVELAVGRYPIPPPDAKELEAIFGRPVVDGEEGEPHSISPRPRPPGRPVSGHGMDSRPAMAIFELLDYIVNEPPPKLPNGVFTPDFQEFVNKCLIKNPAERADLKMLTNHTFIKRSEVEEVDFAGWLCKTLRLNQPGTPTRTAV
Sequence of Dual specificity mitogen-activated protein kinase kinase; MEK1/2 (Homo sapiens) (Q02750 whole entry, looked up): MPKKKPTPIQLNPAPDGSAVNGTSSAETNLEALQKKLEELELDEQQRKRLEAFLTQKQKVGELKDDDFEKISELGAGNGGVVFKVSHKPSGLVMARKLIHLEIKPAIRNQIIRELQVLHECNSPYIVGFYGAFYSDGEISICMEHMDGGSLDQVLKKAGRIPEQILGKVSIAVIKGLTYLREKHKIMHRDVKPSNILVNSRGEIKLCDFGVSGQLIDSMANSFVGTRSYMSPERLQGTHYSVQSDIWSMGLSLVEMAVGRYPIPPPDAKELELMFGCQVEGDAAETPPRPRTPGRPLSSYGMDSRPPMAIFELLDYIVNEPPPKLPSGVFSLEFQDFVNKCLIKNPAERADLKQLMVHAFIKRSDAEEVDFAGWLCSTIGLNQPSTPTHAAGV

MDA-MB-231 [19] = assay: Induction of autophagy in human MDA-MB-231 cells assessed as change in p62 protein level at 2.5 uM incubated for 24 hrs by Western blot method relative to untreated control; assay type: functional; method in brief: as §1
[20] = target: T1, Platelet-derived growth factor receptor beta; assay: Inhibition of PDGFRbeta in human MDA-MB-231 cells assessed as Akt Ser473 phosphorylation level at 2.5 uM incubated for 24 hrs in presence of PDGFRbeta siRNA by Western blot relative to untreated control; assay type: cell-based; method in brief: as §3
MDA-MB-231 [21] = assay: Effect on total Ras protein level in human MDA-MB-231 cells at 10 uM incubated for 24 hrs by Western blot relative to untreated control; details: mda-mb-231, 24 h
MDA-MB-231 [22] = assay: Effect on total MEK1/2 protein level in human MDA-MB-231 cells at 10 uM incubated for 24 hrs in presence of PDGFRbeta siRNA by Western blot relative to untreated control; assay type: cell-based; details: mda-mb-231, 24 h

`COc1cccc(Nc2cc(N3CCN(C(=O)Nc4ccc(C(F)(F)F)cc4)CC3)ncn2)c1` was tested, and the “fold change (FC)” value (MDA-MB-231 [1]) was 0.89, the IC50 [2] was 7.8 µM and the Activity (MDA-MB-231 [3]) was “Active”. For the same molecule, the fold change (FC) [4] was 0.16, the “fold change (FC)” value (MDA-MB-231 [5]) was 0.97 and the “fold change (FC)” value (MDA-MB-231 [6]) was 0.31. The fold change (FC) [7] was 2.38, the fold change (FC) [8] was 1.86 and the “fold change (FC)” value (MDA-MB-231 [9]) was 2.8. It also gave a fold change (FC) [10] of 0.21, a fold change (FC) [11] of 0.26 and a fold change (FC) [12] of 1.05. For the same molecule, the fold change (FC) [13] was 0.23, the “fold change (FC)” value (MDA-MB-231 [14]) was 4.18 and the “fold change (FC)” value (MDA-MB-231 [15]) was 0.91. For the same molecule, the fold change (FC) [16] was 0.18, the fold change (FC) [17] was 4.2 and the fold change (FC) [18] was 1.12. The “fold change (FC)” value (MDA-MB-231 [19]) was 0.78, the fold change (FC) [20] was 0.52 and the “fold change (FC)” value (MDA-MB-231 [21]) was 2.32. The “fold change (FC)” value (MDA-MB-231 [22]) was 1.03.
